pEC50, pIC50: −log10 of the molar value. Blank lines part the entries; values can stand above or below the compound they belong to.
What was measured:
[1] = biological target: Serine/threonine-protein kinase mTOR (Homo sapiens, UniProt P42345); test: Inhibition of recombinant human GST tagged mTOR (1360 to 2549 residues) expressed in baculovirus expression system measured by LanthaScreen assay
How it was run: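 mTOR inhibition measured by LanthaScreen assay; IC50 values average two independent experiments.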

[2] = biological target: Voltage-gated inwardly rectifying potassium channel KCNH2 (Homo sapiens, UniProt Q12809); test: Inhibition of human ERG by fluorescence polarization assay
How it was run: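 Predictor h-ERG membrane preparations (sonicated) incubated with test compound dilutions and fluorescent tracer (working 4X tracer at 4 nM) at room temperature for ≥1 h. Read-out by fluorescence polarization, ex 530/25, em 590/35.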

[3] = biological target: Phosphatidylinositol 4,5-bisphosphate 3-kinase catalytic subunit alpha isoform (Homo sapiens, UniProt P42336); test: Inhibition of human full length p110alpha (1 to 1068 residues) expressed in baculovirus-infected Sf21 cells by ADP-Hunter Plus assay
Homo sapiens = organism: Homo sapiens; test: Selectivity ratio of IC50 for recombinant human GST tagged mTOR (1360 to 2549 residues) expressed in baculovirus expression system to IC50 for human full length p110alpha (1 to 1068 residues) expressed in baculovirus-infected Sf21 cells
How it was run: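 mTOR activity measured by LanthaScreen assay. PI3K-α activity measured by ADP Hunter Plus (ADP accumulation, fluorescence ex 544/em 580 nm), normalized to no-compound control and fitted to a sigmoid dose-response curve. IC50s are the average of two independent experiments. Ratio is mTOR IC50 over PI3K-α IC50.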

Cytochrome P450 1A2 = biological target: T1, Cytochrome P450 1A2 (Homo sapiens, UniProt P05177); test: Inhibition of CYP1A2 (unknown origin) using Luciferin-ME as substrate at 10 uM preincubated with enzyme and substrate for 5 mins followed by addition of NADPH regeneration system and measured after 60 mins by luminescence method; format: ADME
T1 sequence (P05177 whole entry): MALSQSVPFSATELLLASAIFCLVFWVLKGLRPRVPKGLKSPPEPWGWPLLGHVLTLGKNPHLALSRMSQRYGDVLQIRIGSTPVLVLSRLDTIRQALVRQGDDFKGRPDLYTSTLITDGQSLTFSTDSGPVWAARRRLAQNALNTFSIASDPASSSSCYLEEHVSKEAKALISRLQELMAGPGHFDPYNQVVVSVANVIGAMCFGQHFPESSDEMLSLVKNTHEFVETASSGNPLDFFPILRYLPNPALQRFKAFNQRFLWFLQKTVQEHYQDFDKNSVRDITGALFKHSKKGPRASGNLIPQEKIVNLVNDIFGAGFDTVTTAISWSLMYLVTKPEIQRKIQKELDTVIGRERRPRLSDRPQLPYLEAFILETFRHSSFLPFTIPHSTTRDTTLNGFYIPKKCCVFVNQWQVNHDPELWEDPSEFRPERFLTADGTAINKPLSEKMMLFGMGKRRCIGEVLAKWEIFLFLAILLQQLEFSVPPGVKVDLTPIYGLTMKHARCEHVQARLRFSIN
How it was run: (§1)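 P450-Glo luminescence assays with these substrates: Luciferin-ME (CYP1A2), Luciferin-PPXE (CYP3A4), Luciferin-H (CYP2C9), LuciferinH-EG (CYP2C19), Luciferin-ME-EG (CYP2D6). Compounds run in 1/3 serial dilutions from 10 µM in 0.5% DMSO with enzyme and substrate. After 5 min preincubation, NADPH regeneration reagent added; 60 min at 37 °C, then detection reagent for 30 min. Background subtracted.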

[4] = Inhibition of PI3K/mTOR in human U2OS cells assessed as inhibition of AKT1 phosphorylation at Ser473 residue by C-ELISA; format: cell-based
How it was run: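 U2OS osteosarcoma cells grown in 0.1% FBS and serum-stimulated. Endogenous phospho-AKT1 Ser473 quantified by cell-based ELISA with chemiluminescent substrate. Signal plotted against inhibitor concentration and fitted to a sigmoid dose-response curve.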

[5] = AUC (infinity) in BALB/c mouse at 5 mg/kg, iv measured for 8 hrs; format: ADME, organism-based; parameters: route intravenous, dose 5 mg/kg, time 8 hrs; details: in vivo
How it was run: (§2)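 BALB/c mice dosed I.V. or P.O. at the stated dose; plasma levels followed for 8 h. Parameters from noncompartmental analysis: AUC (h.ng/ml), T1/2 (h), Cl (L/h/Kg), Vd (L/Kg), Cmax (ng/ml), Tmax (h).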

[6] = Oral bioavailability in BALB/c mouse at 10 mg/kg measured for 8 hrs; format: ADME, organism-based; details: in vivo; how it was run: as §2
Cytochrome P450 2D6 = Cytochrome P450 2D6 (Homo sapiens, UniProt P10635); test: Inhibition of CYP2D6 (unknown origin) using Luciferin-ME-EG as substrate at 10 uM preincubated with enzyme and substrate for 5 mins followed by addition of NADPH regeneration system and measured after 60 mins by luminescence method; format: ADME; how it was run: as §1
[7] = Half life in BALB/c mouse at 5 mg/kg, iv measured for 8 hrs; format: ADME, organism-based; details: in vivo; how it was run: as §2
[8] = Clearance in BALB/c mouse at 5 mg/kg, iv measured for 8 hrs; format: ADME, organism-based; details: in vivo; how it was run: as §2
[9] = Cmax in BALB/c mouse at 10 mg/kg, po measured for 8 hrs; format: ADME, organism-based; parameters: route oral, dose 10 mg/kg, time 8 hrs; details: in vivo; how it was run: as §2
[10] = Metabolic stability in mouse liver microsomes assessed as parent compound remaining in presence of NADPH regenerating system at 0.5 uM measured after 15 mins by LC-MS/MS analysis; format: ADME, Microsome; details: read-out: Stabilty
How it was run: (§3)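 Human, mouse or rat liver microsomes at 0.5 mg/ml protein with compound at 0.5 µM and NADPH-regenerating system, 37 °C with shaking. Control wells contain 0.1 M potassium phosphate instead of the regenerating system. Reaction stopped with acetonitrile/0.1% formic acid, centrifuged, supernatant analyzed by LC-MS/MS. Result is percent parent compound remaining.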

[11] = Tmax in BALB/c mouse at 10 mg/kg, po measured for 8 hrs; format: ADME, organism-based; details: in vivo
How it was run: (§4)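 Dosing in BALB-C mice intravenously or orally, with plasma sampled over 8 h. Parameters (AUC, T1/2, Cl, Vd, Cmax, Tmax) come from a noncompartmental model. Units: AUC h.ng/ml, Vd L/Kg, Cmax ng/ml, Tmax h.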

[12] = Metabolic stability in human liver microsomes assessed as parent compound remaining in presence of NADPH regenerating system at 0.5 uM measured after 15 mins by LC-MS/MS analysis; format: ADME, Microsome; details: read-out: Stabilty; how it was run: as §3
Cytochrome P450 2C19 = Cytochrome P450 2C19 (Homo sapiens, UniProt P33261); test: Inhibition of CYP2C19 (unknown origin) using LuciferinH-EG as substrate at 10 uM preincubated with enzyme and substrate for 5 mins followed by addition of NADPH regeneration system and measured after 60 mins by luminescence method; format: ADME; how it was run: as §1
[13] = Plasma concentration in BALB/c mouse at 10 mg/kg, po measured for 8 hrs; format: ADME, organism-based; how it was run: as §4
[14] = Metabolic stability in rat liver microsomes assessed as parent compound remaining in presence of NADPH regenerating system at 0.5 uM measured after 15 mins by LC-MS/MS analysis; format: ADME, Microsome; details: read-out: Stabilty; how it was run: as §3
[15] = Half life in BALB/c mouse at 10 mg/kg, po measured for 8 hrs; format: ADME, organism-based; details: in vivo; how it was run: as §2
[16] = Volume of distribution in BALB/c mouse at 5 mg/kg, iv measured for 8 hrs; format: ADME, organism-based; details: in vivo; how it was run: as §4
[17] = AUC(infinity) in BALB/c mouse at 10 mg/kg, po measured for 8 hrs; format: ADME, organism-based; parameters: route oral, time 8 hrs, dose 10 mg/kg; details: in vivo; how it was run: as §2
Cytochrome P450 2C9 = Cytochrome P450 2C9 (Homo sapiens, UniProt P11712); test: Inhibition of CYP2C9 (unknown origin) using Luciferin-H as substrate at 10 uM preincubated with enzyme and substrate for 5 mins followed by addition of NADPH regeneration system and measured after 60 mins by luminescence method; format: ADME; how it was run: as §1
Cytochrome P450 3A4 = Cytochrome P450 3A4 (Homo sapiens, UniProt P08684); test: Inhibition of CYP3A4 (unknown origin) using Luciferin-PPXE as substrate at 10 uM preincubated with enzyme and substrate for 5 mins followed by addition of NADPH regeneration system and measured after 60 mins by luminescence method; format: ADME; how it was run: as §1
Chain of Cytochrome P450 3A4 (P08684 whole entry): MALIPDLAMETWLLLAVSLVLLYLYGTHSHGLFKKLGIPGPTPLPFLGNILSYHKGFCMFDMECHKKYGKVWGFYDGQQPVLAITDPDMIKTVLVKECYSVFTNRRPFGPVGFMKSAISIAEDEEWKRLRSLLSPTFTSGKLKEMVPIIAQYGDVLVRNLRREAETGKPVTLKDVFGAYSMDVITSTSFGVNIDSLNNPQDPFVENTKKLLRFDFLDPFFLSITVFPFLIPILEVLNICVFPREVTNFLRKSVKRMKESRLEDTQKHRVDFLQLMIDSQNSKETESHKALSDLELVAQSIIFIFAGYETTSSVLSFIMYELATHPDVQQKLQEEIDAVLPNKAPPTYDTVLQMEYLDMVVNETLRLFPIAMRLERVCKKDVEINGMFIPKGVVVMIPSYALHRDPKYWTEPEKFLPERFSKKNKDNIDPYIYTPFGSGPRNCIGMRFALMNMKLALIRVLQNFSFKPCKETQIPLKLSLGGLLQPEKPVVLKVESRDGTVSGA

Chain of Phosphatidylinositol 4,5-bisphosphate 3-kinase catalytic subunit alpha isoform (P42336 whole entry, the tested form may be a part, canonical isoform): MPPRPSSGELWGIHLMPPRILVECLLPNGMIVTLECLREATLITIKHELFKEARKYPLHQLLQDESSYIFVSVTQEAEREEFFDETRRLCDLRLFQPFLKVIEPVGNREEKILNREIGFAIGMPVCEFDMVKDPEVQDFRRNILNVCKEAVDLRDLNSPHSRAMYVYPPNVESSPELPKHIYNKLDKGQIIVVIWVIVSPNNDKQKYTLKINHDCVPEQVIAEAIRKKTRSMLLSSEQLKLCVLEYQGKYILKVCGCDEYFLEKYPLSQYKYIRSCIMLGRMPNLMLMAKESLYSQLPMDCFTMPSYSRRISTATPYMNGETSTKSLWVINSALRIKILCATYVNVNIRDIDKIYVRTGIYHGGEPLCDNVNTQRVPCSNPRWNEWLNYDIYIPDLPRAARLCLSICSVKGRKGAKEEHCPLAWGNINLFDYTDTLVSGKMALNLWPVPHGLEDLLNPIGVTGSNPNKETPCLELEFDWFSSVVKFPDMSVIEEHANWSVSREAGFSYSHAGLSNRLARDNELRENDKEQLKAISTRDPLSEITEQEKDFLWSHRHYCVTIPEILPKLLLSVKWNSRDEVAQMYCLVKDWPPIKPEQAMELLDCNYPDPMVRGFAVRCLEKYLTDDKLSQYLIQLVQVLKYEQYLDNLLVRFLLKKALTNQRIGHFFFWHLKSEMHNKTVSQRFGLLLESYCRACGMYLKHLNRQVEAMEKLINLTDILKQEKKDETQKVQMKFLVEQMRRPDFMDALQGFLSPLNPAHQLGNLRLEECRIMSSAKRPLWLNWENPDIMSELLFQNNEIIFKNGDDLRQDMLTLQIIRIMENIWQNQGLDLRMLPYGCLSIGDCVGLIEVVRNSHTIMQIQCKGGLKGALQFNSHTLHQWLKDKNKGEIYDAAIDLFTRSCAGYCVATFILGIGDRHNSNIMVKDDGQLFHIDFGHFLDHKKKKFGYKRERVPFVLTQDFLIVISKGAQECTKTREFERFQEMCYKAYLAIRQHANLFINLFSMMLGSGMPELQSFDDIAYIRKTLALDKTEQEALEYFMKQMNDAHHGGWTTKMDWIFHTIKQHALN
Chain of Voltage-gated inwardly rectifying potassium channel KCNH2 (Q12809 whole entry): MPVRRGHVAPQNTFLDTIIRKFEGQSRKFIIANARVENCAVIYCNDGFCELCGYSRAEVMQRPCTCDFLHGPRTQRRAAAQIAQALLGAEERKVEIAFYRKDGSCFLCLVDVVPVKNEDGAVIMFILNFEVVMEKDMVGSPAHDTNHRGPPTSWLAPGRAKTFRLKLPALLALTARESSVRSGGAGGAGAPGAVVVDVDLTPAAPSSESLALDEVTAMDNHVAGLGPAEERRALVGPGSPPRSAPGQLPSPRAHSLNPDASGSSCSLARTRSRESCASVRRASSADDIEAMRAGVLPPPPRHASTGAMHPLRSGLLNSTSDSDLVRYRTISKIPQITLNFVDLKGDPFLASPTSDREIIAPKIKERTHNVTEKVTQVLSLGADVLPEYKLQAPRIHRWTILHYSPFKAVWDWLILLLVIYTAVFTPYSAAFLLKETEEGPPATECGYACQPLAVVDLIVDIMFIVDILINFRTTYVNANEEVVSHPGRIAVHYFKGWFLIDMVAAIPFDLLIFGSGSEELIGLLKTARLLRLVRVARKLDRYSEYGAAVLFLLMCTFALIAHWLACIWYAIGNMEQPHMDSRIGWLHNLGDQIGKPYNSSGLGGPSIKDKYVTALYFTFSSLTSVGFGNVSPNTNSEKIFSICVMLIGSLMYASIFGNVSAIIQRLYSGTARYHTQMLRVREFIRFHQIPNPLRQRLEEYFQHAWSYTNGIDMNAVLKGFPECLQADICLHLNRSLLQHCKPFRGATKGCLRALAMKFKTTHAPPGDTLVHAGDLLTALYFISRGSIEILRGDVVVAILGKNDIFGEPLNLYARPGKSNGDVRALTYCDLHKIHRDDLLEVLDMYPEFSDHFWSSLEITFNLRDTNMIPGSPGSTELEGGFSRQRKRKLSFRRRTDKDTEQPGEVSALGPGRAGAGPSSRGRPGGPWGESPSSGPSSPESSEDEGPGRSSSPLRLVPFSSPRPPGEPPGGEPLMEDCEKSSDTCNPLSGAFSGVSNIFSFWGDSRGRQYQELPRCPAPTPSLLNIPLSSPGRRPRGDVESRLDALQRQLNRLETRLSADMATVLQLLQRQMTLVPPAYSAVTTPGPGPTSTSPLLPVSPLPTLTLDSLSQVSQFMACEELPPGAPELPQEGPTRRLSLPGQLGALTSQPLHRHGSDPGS
Chain of Cytochrome P450 2D6 (P10635 whole entry): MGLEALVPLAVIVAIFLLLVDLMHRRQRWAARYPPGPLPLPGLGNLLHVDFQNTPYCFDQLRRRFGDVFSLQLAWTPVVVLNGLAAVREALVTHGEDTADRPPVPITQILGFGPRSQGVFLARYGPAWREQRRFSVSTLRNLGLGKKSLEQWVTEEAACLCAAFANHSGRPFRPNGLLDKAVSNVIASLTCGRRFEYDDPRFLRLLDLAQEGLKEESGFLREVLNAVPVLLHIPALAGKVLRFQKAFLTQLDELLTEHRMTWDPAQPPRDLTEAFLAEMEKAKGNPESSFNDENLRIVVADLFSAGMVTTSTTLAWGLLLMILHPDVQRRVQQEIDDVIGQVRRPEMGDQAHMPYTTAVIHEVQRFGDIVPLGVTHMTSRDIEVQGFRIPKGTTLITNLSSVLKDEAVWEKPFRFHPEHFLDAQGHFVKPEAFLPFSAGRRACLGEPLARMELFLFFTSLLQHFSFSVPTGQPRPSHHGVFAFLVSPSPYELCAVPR
Chain of Cytochrome P450 2C9 (P11712 whole entry): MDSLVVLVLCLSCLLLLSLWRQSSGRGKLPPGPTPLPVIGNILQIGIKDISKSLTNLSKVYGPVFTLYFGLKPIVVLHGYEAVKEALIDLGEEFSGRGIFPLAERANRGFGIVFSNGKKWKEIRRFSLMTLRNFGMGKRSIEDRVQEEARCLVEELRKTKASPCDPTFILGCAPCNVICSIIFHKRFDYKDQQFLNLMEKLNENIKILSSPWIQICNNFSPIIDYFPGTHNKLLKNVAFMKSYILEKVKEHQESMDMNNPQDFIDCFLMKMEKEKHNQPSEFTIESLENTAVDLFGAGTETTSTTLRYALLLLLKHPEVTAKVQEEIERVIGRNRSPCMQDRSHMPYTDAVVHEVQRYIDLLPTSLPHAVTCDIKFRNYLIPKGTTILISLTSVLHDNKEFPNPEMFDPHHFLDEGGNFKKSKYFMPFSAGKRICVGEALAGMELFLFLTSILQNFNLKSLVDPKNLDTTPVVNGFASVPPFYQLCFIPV
Chain of Cytochrome P450 2C19 (P33261 whole entry): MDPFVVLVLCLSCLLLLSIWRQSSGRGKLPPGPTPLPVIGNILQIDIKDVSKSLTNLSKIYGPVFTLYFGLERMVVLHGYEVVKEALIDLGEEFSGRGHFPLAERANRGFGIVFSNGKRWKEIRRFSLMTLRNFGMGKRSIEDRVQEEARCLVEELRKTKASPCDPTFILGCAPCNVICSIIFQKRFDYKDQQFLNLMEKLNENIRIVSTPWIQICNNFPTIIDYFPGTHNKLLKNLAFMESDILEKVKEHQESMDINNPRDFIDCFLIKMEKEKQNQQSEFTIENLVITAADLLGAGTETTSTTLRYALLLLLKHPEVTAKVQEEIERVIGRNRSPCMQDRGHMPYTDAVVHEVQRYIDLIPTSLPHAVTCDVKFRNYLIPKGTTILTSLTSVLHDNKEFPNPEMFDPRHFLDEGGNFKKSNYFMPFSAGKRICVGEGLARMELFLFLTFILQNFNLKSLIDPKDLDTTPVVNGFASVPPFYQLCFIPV

Compound: COc1ncc2cc1NS(=O)(=O)c1cccc(c1)C(=O)NCc1ccc(F)c(c1)-c1ccnc3ccc-2cc13
pIC50 [1]: 6.18

Compound: COc1ncc2cc1NS(=O)(=O)c1cccc(c1)C(=O)NCCn1cc(cn1)-c1cnc3ccc-2cn13
pIC50 [2]: < 4.52
pIC50 [1]: 5.24

Compound: COc1ncc2cc1NS(=O)(=O)c1cc(c(F)cc1F)C(=O)NCc1cccc(c1)-c1ccnc3ccc-2cc13
pIC50 [1]: 7.20

Compound: COc1ncc2cc1NS(=O)(=O)c1cccc(c1)C(=O)NCCn1cc(cn1)-c1ccnc3ccc-2cc13
pIC50 [1]: 6.60

Compound: COc1ncc2cc1NS(=O)(=O)c1cccc(c1)C(=O)NCc1cncc(c1)-c1ncnc3sc-2cc13
pIC50 [1]: 7.40

Compound: COc1ncc2cc1NS(=O)(=O)c1cccc(c1)C(=O)NCc1cccc(c1)-c1cnn3ccc-2nc13
pIC50 [2]: < 4.52
pIC50 [3]: 6.35
pIC50 [1]: < 5.00
Ratio IC50 (Homo sapiens): > 22

Compound: COc1ncc2cc1NS(=O)(=O)c1cccc(c1)C(=O)NCc1cncc(c1)-c1ncnc3ccc-2cc13
pIC50 (Cytochrome P450 1A2): < 4.52
pEC50 [4]: 7.69
AUC(0-inf) [5]: 9200 ng·h/mL
bioavailability [6]: 47.6%
pIC50 (Cytochrome P450 2D6): < 4.52
half-life [7]: 2.91 h
pIC50 [2]: < 4.52
clearance [8]: 9 mL/min/kg
Cmax [9]: 1270 ng/mL
remaining at 0.25 h, 0.5 µM [10]: 76%
Tmax [11]: 9.6 min
remaining at 0.25 h, 0.5 µM [12]: 80%
pIC50 (Cytochrome P450 2C19): < 4.52
pIC50 [3]: 8.89
concentration at 8 h [13]: 424 ng/mL
remaining at 0.25 h, 0.5 µM [14]: 86%
pIC50 [1]: 8.31
half-life [15]: 5.68 h
Vd [16]: 0.59 L/kg
Ratio IC50 (Homo sapiens): 3.8
AUC(0-inf) [17]: 8760 ng·h/mL
pIC50 (Cytochrome P450 2C9): < 4.52
pIC50 (Cytochrome P450 3A4): < 4.52

Compound: COc1ncc2cc1NS(=O)(=O)c1cccc(c1)C(=O)NCc1cncc(c1)-c1cnc3ccc-2nn13
pEC50 [4]: 7.00
pIC50 [2]: < 4.52
pIC50 [3]: 8.52
pIC50 [1]: 7.78
Ratio IC50 (Homo sapiens): 5.5

The next lines start with results.

pIC50 [1]: 7.31
Compound: COc1ncc2cc1NS(=O)(=O)c1cccc(c1)C(=O)NCc1cncc(c1)-c1ccnc3ccc-2nc13
pIC50 [2]: < 4.52

pIC50 [1]: 6.60
Compound: COc1ncc2cc1NS(=O)(=O)c1cccc(c1)C(=O)N1CCc3ccc(cc3C1)-c1ccnc3ccc-2cc13

pIC50 [1]: 7.78
Compound: COc1ncc2cc1NS(=O)(=O)c1cccc(c1)C(=O)NCCn1cc(cn1)-c1ncnc3ccc-2cc13

pIC50 [1]: < 5.00
Compound: COc1ncc2cc1NS(=O)(=O)c1cccc(c1)C(=O)NCc1cccc(c1)-c1ccnc3ccc-2nc13

pIC50 [1]: 7.68
Compound: COc1ncc2cc1NS(=O)(=O)c1cccc(c1)C(=O)NCc1cccc(c1)-c1ccnc3ccc-2cc13

From ChEMBL document CHEMBL4819017 (Eur J Med Chem, 2021)
